Measured values published in publication PMC11294631 (Nature Communications, 2024).
Read-outs that look alike come from different tables or passages of the source.

Tests used:
SNAP-mGluR3 [1] = biological target: T1, SNAP-mGluR3 (Rattus norvegicus, UniProt P31422); test: GIRK current, whole-cell patch clamp; type: cell-based; settings: GIRK1-F137S co-expressed
SNAP-mGluR3 [2] = biological target: T1, SNAP-mGluR3; test: GIRK current, whole-cell patch clamp; type: cell-based
Summary of the method: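 Cells grown in DMEM with 10% FBS at 37 °C/5% CO2, seeded on poly-L-lysine-coated glass coverslips, and co-transfected (Lipofectamine 2000) with receptor, GIRK1-F137S homotetramer and tdTomato. Medium was switched at 6 h to 5 µM LY341495. Whole-cell voltage clamp at −60 mV 24–36 h post-transfection. Log EC50 of point mutants versus WT compared by extra sum-of-squares F-test.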

T1 sequence (P31422 23-879): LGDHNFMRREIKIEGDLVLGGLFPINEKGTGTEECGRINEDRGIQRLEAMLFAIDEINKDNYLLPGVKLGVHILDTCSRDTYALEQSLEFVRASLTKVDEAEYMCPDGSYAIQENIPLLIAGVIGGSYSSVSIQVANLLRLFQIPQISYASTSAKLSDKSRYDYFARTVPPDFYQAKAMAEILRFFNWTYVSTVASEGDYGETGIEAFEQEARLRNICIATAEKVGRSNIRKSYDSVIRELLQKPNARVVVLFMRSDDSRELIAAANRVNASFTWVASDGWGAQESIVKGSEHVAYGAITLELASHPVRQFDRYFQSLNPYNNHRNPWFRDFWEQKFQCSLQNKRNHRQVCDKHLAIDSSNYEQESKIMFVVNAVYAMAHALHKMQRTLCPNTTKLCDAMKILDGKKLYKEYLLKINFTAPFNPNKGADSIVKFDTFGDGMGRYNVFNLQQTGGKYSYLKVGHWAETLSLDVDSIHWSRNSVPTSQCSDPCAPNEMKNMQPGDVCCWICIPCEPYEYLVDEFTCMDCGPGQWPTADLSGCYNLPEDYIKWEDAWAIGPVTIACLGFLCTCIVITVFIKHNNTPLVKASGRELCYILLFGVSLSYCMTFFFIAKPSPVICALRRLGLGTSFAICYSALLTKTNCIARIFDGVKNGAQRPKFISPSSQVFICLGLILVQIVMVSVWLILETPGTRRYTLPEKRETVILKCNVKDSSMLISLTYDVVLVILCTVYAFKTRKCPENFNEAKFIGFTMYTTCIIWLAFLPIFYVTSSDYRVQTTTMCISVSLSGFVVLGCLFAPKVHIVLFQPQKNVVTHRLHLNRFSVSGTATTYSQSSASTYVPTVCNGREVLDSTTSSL

Compound | EC50 (SNAP-mGluR3 [1]; orthosteric agonist) | other results
N[C@@H](CCC(=O)O)C(=O)O [glutamate] | All three agonists produced dose-dependent, reversible GIRK currents | –
COc1ccc(C(=O)O)cc1OC[C@H](C)COc1ccc(C(=O)CC(C)(C)C)c(O)c1C [VU6023326, (R)−3-(3-(4-(3,3-dimethylbutanoyl)−3-hydroxy-2-methylphenoxy)−2-methyl-propoxy)−4-methoxybenzoic acid] | – | EC50 (SNAP-mGluR3 [2]): 7.94 nM
N[C@@]1(C(=O)O)CO[C@H]2[C@H](C(=O)O)[C@H]21 [LY379268] | All three agonists produced dose-dependent, reversible GIRK currents | –
N[C@H](C(=O)O)C1[C@@H](C(=O)O)[C@@H]1C(=O)O (stereo partly shown) [DCG-IV] | – | EC50 (SNAP-mGluR3 [1]; orthosteric partial agonist): All three agonists produced dose-dependent, reversible GIRK currents
